Measured values reported in ChEMBL document CHEMBL4190330, “Discovery of Potent and Selective A2A Antagonists with Efficacy in Animal Models of Parkinson's Disease and Depression” (ACS Med Chem Lett, 2017).
The source made the active and inactive calls. The calls are words filed in the database; no cut-off is given here.

Assays:
Rattus norvegicus [1] = assay: Anti-parkinson's activity in po dosed Wistar rat assessed as reversal of haloperidol-induced catalepsy measured after 1 to 4 hrs; assay type: functional, organism-based
Summary of the method: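 Haloperidol-induced catalepsy in rats; oral dosing; catalepsy scored at 1, 2 and 4 h; ED50 derived; mean ± SEM, n=6-7.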

[2] = Metabolic stability in dog liver microsomes assessed as metabolic rate; assay type: ADME, Canis lupus familiaris, microsome
Summary of the method: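 Liver microsomes (mouse, rat, dog, human) at 0.125 mg/mL protein; metabolic rate expressed as nmol/min/mg.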

Adenosine receptor A2a [3] = molecular target: Adenosine receptor A2a (Rattus norvegicus, UniProt P30543); assay: Antagonist activity at rat A2A receptor assessed as reduction in CGS-21680-induced cAMP level pretreated for 15 mins followed by CGS-21680 addition measured after 30 mins by HTRF assay; assay type: functional
Chain of Adenosine receptor A2a (Rattus norvegicus, UniProt P30543) (P30543 whole entry): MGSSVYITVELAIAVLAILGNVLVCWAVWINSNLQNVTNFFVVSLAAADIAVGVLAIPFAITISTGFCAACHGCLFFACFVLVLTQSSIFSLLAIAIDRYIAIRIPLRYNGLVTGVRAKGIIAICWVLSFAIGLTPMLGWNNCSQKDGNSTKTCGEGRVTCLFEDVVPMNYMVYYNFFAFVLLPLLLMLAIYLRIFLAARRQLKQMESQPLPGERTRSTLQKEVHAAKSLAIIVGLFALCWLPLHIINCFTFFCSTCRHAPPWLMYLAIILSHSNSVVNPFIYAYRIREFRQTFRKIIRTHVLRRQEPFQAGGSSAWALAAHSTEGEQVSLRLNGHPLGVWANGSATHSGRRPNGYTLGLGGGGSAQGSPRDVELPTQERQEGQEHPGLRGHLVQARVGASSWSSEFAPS
Summary of the method: (§1)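 HTRF-based cAMP functional assay; each compound tested at 12 concentrations, every point in triplicate; Ki given as mean of two independent experiments (n=2).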

[4] = Protein binding in human plasma; assay type: ADME, cell-free; settings: read-out: PPB (converted)
[5] = Solubility of the compound at pH 2; assay type: physicochemical; settings: buffer
Mus musculus [6] = assay: Antidepressant-like activity in po dosed mouse assessed as reduction in immobility time treated 1 hr prior to testing measured for 6 mins by tail suspension test
Rattus norvegicus [7] = assay: Anti-parkinson's activity in po dosed 6-OHDA-lesioned Wistar rat assessed as increase in L-DOPA induced contralateral rotations measured up to 2 hrs; assay type: functional
Summary of the method: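 6-OHDA-lesioned rats given oral test doses; L-DOPA 4 mg/kg ip; contralateral rotations recorded up to 2 h, dosing 60 min prior; mean ± SEM, n=6-7; compared with L-DOPA-alone group.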

[8] = molecular target: T1, Nuclear receptor subfamily 1 group I member 2 (Homo sapiens, UniProt O75469); assay: Transactivation of recombinant human PXR expressed in HepG2 cells after 42 hrs by dual luciferase reporter gene assay; assay type: ADME, cell-based
T1 sequence (O75469 whole entry): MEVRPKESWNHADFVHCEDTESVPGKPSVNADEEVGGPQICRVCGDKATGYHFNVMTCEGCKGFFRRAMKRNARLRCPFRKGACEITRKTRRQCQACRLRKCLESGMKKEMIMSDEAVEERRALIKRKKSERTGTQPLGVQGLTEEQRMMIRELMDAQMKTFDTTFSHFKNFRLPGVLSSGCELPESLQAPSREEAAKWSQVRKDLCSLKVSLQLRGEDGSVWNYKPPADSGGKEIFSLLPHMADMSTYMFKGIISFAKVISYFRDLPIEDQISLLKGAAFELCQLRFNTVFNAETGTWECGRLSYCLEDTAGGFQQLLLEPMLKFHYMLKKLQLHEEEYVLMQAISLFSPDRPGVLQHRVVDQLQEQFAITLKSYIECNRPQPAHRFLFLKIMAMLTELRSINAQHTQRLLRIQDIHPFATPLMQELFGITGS

Rattus norvegicus [9] = assay: Protection against L-DOPA-induced dyskinesias in 6-OHDA-lesioned Wistar rat model of parkinson's disease assessed as reduction in abnormal involuntary movements at 0.3 to 3 mg/kg, po administered twice daily for 21 days measured every 7 days; assay type: functional, organism-based
Summary of the method: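 6-OHDA-lesioned rats given oral test compound (0.3-3 mg/kg) with L-DOPA, repeated daily; abnormal involuntary movements scored; mean ± SEM, n=6-7.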

Cytochrome P450 1A2 = molecular target: T2, Cytochrome P450 1A2 (Homo sapiens, UniProt P05177); assay: Inhibition of CYP1A2 (unknown origin); assay type: ADME
T2 sequence (P05177 whole entry): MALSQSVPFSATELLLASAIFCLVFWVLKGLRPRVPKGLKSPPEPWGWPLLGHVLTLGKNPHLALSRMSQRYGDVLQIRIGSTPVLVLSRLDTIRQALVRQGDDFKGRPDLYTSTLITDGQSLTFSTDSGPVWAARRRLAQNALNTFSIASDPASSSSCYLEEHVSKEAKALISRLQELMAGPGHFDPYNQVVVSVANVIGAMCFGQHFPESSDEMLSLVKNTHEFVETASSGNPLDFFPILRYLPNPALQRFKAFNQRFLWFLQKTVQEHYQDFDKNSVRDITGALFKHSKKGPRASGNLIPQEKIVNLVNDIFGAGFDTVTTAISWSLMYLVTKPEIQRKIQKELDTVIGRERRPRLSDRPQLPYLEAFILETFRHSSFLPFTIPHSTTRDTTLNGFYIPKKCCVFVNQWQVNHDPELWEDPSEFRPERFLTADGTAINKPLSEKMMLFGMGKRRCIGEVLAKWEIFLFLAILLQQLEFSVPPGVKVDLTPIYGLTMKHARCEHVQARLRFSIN

Homo sapiens [10] = species: Homo sapiens; assay: Selectivity ratio of Ki for displacement of [3H]-HEMADO from human A3 receptor expressed in HEK293 cell membranes to Ki for displacement of [3H]ZM241385 from human A2A receptor expressed in HEK293 cell membranes
Summary of the method: (§2)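 Radioligand binding used membranes from HEK-293 cells overexpressing each human adenosine receptor isoform. Points were run in triplicate, and 8-concentration IC50 curves were plotted to give Ki. The selectivity value is the Ki at the off-target isoform divided by the Ki at hA2A.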

[11] = AUC (0 to t) in Wistar rat at 3 mg/kg, iv by LC-MS/MS analysis; assay type: ADME, organism-based; settings: in vivo
Mus musculus [12] = assay: Antidepressant-like activity in po dosed mouse assessed as reduction in immobility time treated 1 hr prior to testing measured last 4 mins of 6 mins test by forced swim test
Homo sapiens [13] = species: Homo sapiens; assay: Selectivity ratio of Ki for displacement of [3H]-DPCPX from human A1 receptor expressed in HEK293 cell membranes to Ki for displacement of [3H]ZM241385 from human A2A receptor expressed in HEK293 cell membranes; summary of the method: as §2
Adenosine receptor A2a [14] = molecular target: Adenosine receptor A2a (Homo sapiens, UniProt P29274); assay: Antagonist activity at human A2A receptor expressed in HEK293 cell membranes assessed as reduction in CGS-21680-induced cAMP level pretreated for 15 mins followed by CGS-21680 addition measured after 30 mins by HTRF assay; assay type: functional, cell-based; summary of the method: as §1
Chain of Adenosine receptor A2a (Homo sapiens, UniProt P29274) (P29274 whole entry): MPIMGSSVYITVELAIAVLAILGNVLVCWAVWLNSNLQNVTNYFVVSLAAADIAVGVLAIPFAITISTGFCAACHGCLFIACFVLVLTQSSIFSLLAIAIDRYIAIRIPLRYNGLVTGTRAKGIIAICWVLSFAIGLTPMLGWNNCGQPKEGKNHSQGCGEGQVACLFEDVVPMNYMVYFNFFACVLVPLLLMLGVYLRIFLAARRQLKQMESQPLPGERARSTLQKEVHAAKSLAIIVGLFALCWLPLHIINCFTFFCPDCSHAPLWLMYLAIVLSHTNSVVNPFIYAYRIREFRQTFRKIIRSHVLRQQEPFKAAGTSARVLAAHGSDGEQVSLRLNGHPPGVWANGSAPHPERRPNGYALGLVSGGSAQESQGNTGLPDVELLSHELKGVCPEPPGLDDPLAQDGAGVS

Adenosine receptor A1 = molecular target: T3, Adenosine receptor A1 (Homo sapiens, UniProt P30542); assay: Displacement of [3H]-DPCPX from human A1 receptor expressed in HEK293 cell membranes after 90 mins radioligand binding assay
T3 sequence (P30542 whole entry): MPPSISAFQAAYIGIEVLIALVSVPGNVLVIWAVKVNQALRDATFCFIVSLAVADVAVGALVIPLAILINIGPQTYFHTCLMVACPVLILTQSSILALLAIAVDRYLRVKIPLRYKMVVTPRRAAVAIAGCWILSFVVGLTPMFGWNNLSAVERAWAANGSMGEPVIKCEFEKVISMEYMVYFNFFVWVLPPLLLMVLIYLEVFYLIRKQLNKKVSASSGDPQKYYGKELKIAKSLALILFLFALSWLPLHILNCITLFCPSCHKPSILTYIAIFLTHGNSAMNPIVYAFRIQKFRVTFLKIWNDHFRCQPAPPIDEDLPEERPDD
Summary of the method: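 Membranes from HEK-293 cells overexpressing the relevant human adenosine receptor subtype; all points in triplicate; Ki derived from 8-concentration IC50 curves.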

hERG = hERG (Homo sapiens, UniProt Q12809); assay: Inhibition of human ERG at 3 uM relative to control
Chain of hERG (Q12809 whole entry): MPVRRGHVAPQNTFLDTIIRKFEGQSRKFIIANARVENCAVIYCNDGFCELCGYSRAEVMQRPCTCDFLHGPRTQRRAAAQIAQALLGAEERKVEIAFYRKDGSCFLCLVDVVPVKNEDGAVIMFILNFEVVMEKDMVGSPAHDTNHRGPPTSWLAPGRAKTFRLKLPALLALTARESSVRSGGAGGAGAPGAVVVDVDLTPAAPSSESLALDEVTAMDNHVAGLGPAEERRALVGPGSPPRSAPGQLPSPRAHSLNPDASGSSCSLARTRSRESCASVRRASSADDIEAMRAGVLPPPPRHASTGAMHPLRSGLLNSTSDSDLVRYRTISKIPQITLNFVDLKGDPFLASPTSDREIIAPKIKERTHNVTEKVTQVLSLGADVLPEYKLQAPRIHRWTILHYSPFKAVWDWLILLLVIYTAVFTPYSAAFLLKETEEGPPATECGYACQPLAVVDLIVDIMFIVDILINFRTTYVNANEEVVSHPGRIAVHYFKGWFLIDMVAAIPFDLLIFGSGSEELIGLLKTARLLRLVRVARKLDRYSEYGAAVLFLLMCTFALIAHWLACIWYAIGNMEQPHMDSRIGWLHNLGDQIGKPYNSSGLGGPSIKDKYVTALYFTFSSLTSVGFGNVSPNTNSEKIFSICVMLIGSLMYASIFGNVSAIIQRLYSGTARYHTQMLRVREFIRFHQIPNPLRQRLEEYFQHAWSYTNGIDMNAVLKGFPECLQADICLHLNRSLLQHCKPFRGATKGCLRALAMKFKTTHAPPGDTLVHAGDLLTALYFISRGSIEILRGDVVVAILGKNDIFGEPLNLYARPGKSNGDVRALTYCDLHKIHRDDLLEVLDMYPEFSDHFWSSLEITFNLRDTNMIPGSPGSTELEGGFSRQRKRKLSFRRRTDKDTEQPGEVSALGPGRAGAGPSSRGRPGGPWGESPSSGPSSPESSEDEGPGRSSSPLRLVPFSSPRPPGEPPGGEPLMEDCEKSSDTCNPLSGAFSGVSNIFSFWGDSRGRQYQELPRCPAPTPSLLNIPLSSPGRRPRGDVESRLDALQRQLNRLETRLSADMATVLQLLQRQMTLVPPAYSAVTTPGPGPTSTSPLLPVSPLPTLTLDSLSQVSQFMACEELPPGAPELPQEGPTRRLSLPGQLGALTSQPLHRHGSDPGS

- Drug metabolism [2]: 0.04 nmol/min/mg
- Ki (Adenosine receptor A2a [3]): 0.44 to 4.4 nM
- fraction unbound [4]: 0.15
- solubility [5]: > 2000 µM
- EC50 [8]: > 60000 nM
- IC50 (Cytochrome P450 1A2): > 10000 nM
- AUC(0-t) [11]: 3.6 µM·h
- Ki (Adenosine receptor A2a [14]): 0.4 nM
- Ki (Adenosine receptor A1): 1700 nM
SMILES: COCCOc1ccc(N2CCN(CCn3c(=O)n(C)c4c3nc(N)n3nc(-c5nccs5)nc43)CC2)cc1F
- Activity (Rattus norvegicus [1]): Dose-dependent effect
- ED50 (Rattus norvegicus [1]): 4.49 mg/kg
- ED50 (Mus musculus [6]): 0.7 mg/kg
- Activity (Rattus norvegicus [7]): Dose-dependent effect
- ED50 (Rattus norvegicus [7]): 1.2 mg/kg
- Activity (Rattus norvegicus [9]): Active
- Ratio Ki (Homo sapiens [10]): > 3000
- ED50 (Mus musculus [12]): 5.29 mg/kg
- Ratio Ki (Homo sapiens [13]): > 1100
- inhibition at 3 µM (hERG): 28%
